Sampled rows, rich in hits. Any-hit rate of the full collection: about 1.7%.
Runt-SMMHC FRET – blocks binding of human RUNX1 Runt domain to CBFb-SMMHC; Q01196+Q13951; Cerulean-Runt/Venus-CBFb-SMMHC FRET ratio 530/480, 1 h; inhibition, % at 20 µM; 220,000 compounds, 0.74% hits; AID 1434;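 active means mean inhibition across duplicate retests at 20 µM reaching about 50%, limit read from the data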;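 further: 0% = DMSO wells and 100% = wells with excess untagged CBFb-SMMHC; inhibitors lower the FRET ratio by blocking Runt binding to CBFb-SMMHC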
Target sequence (Q01196 whole entry, looked up, the tested form may be a part): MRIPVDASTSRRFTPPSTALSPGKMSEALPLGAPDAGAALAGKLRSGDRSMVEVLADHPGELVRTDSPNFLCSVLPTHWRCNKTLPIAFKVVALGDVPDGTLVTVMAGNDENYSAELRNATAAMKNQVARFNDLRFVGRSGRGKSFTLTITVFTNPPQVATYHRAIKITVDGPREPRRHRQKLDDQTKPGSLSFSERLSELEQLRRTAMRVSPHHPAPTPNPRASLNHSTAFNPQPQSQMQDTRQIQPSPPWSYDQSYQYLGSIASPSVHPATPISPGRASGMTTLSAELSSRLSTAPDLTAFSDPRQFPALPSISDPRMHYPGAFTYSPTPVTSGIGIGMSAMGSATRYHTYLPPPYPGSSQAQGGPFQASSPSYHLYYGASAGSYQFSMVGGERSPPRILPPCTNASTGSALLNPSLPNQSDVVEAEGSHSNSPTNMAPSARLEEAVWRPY
Target sequence (Q13951 whole entry, looked up, the tested form may be a part): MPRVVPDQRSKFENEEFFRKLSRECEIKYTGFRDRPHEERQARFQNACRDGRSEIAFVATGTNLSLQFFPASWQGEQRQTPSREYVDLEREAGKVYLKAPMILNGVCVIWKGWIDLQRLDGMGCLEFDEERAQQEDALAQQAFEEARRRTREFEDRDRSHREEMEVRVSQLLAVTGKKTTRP
Rce1 inhib – blocks yeast Ras-converting enzyme | Q03530 | yeast membranes, quenched prenylated peptide cleavage fluorescence | calls only | 290,000 compounds, 0.27% hits;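 active means fall in fluorescence gain of 50% or more versus controls, with final raw signal at or below 3038400; inconclusive means same 50% fall but final raw signal above 3038400; inactive means fall in fluorescence gain under 50%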;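 further: plate controls were neutral control wells for no effect and wells lacking membranes for full effect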
Vif inh – HIV Vif inhibition; HEK293T cells, Vif self-association by quenched fluorescence, imaging, 24 h; inhibition, % at 7.49 µM; 340,000 compounds, 0.35% hits; AID 602346; in the data active means inhibition above about 50%, passing the limit was not always enough; inconclusive means no clear call, values can overlap the other calls; inactive means below about 31%
RanGTP-Impb inh – inhibitors of RanGTP-importin-beta interaction, primary screen, biochemical, FRET, CFP-Ran, YFP-importin-beta, homogeneous. cell-free CFP-Ran/YFP-importin-beta FRET ratio. inhibition, % (test concentration not listed). 300,000 compounds, 1.1% hits;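 active means more than half of the replicate wells show a fall in the fluorescence ratio signal beyond about 16%, limit read from the data, passing the limit was not always enough; inconclusive means exactly half of the replicate wells pass the set limit; inactive means fewer than half of replicates pass the limit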;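 further: 0% = DMSO wells and 100% = Ran loaded with GDP instead of GTP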
Runt-CBFb FRET – inhibitors of human RUNX1 Runt domain binding to CBFb | Cerulean-Runt/Venus-CBFb FRET ratio 530/480, 1 h | AID 1496 | inhibition, % at 20 µM | 220,000 compounds, 0.46% hits;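 active means inhibition over about 50% at 20 µM in the single-dose screen, limit read from the data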;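 further: 0% = DMSO wells and 100% = excess unlabeled CBFb competitor control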
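Assay system: Cerulean-Runt domain fusion protein, energy donor; Signal: fluorescence energy transfer, 422 nm excitation, 530/480 nm emission; Timing: 1 h compound exposure, room temperature; Control set: unlabeled CBFb; Medium: Tris buffer pH 7.5 with salts and BSA; Compound: single test concentration of 20 µM, 1% DMSO final; Probe or stimulus: Venus-CBFb 100 nM.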
An asterisk follows results filed as active; i = inactive; ? = inconclusive; nt = no result shown; + = active, no number.

SMILES	Runt-SMMHC FRET	Rce1 inhib	Vif inh	RanGTP-Impb inh	Runt-CBFb FRET
CC(=O)C(/C=N/c1ncc(C(F)(F)F)cc1Cl)=C(\C)O	-1	i	-5	22*	-1
Cc1cccc(Nc2ncnc(N)c2[N+](=O)[O-])n1	0	i	-2	-1	1
Nc1nc(-c2ccccc2)[nH]c(=O)c1N=O	-3	i	-3	-1	2
CCC1CCCCN1C(=O)CCNS(=O)(=O)c1ccc2c(c1)oc(=O)n2C (stereo unspecified)	nt	i	-1	2	nt
COC(=O)c1ccc(Cn2cc(Cl)cn2)cc1	4	i	nt	4	-1
CC(C)(C)OC(=O)N1CCCC1C(=O)NCCc1ccccc1 (stereo unspecified)	0	i	22	5	-3
Cc1nn(-c2ccccc2)c(C)c1/C=N/NC(=O)c1cc(C2CC2)[nH]n1	0	i	-2	3	1
COc1ccc(C2=NOC(C(=O)NCc3ccc(F)cc3)C2)cc1OC (stereo unspecified)	4	i	12	1	1
CCCCCc1ccc(OCCOCCn2c[n+](C)c3ccccc32)c(CCCCC)c1	-5	+	6	4	-2
O=C(N/N=C/c1c(O)n(-c2ccc(Cl)cn2)c(=O)c2ccccc12)c1ccncc1	86*	i	6	-6	-22
CCn1c(=N)c(C(=O)NC)cc2c(=O)n3cccc(C)c3nc21	58*	?	-1	nt	19
COC(=O)C1=CN(Cc2ccc(OC)c(OC)c2)C=C(C(=O)OC)C1c1ccc(F)cc1	nt	nt	-19	18*	nt
CCOC(=O)C1=C(C)N(CCO)C(=O)NC1c1ccccc1 (stereo unspecified)	0	i	63*	-3	0
COc1cccc(CN(C)C(=O)c2ccc(Oc3ccccc3)cc2)c1OC	nt	i	-6	0	nt
Cc1ccc2c(NC(=O)c3ccco3)cccc2n1	nt	i	-9	-2	nt
COc1ccc(/C(O)=C2/C(=O)C(=O)N(CCN(C)C)C2c2ccccn2)cc1OC (stereo unspecified)	-2	i	nt	23*	3
CC1(C(=O)NS(=O)(=O)c2ccc(F)cc2F)CCN1C(=O)CCc1ccccc1 (stereo unspecified)	nt	nt	7	nt	nt
Oc1[nH]c(=S)sc1C=C1N=c2ccccc2=N1	-4	i	nt	5	6
CN1/C(=C\C(=O)c2cccs2)C(C)(C)c2ccccc21	86*	i	-19	18*	48
CCN(CC)CCCN1C(=O)C(=O)/C(=C(/O)c2ccc(C)cc2)C1c1ccccn1 (stereo unspecified)	-7	i	nt	2	-1
O=C1CCCCC1Sc1nnc(-c2ccc3c(c2)OCO3)o1 (stereo unspecified)	0	i	11	4	-2
CN(C)c1ccc(C=Cc2ccnc3c(O)cccc23)cc1	nt	nt	51*	nt	nt
COc1ccc(F)cc1-c1cc(NC(C)=O)c2ncc(-c3cc(OC)c(OC)c(OC)c3)n2c1	nt	nt	68*	nt	nt
Cc1ccc(NC(=O)Nc2cc(Cl)ccc2C2COC(=O)C2=N)cc1 (stereo unspecified)	-12	i	nt	5	-1
NC(=O)c1cc2ccc(O)cc2oc1=Nc1ccccc1	65*	i	-17	176*	12
SMILES	Runt-SMMHC FRET	Rce1 inhib	Vif inh	RanGTP-Impb inh	Runt-CBFb FRET
O=C(Cc1cn2ccsc2n1)Nc1nc2c(s1)CN(Cc1ccccc1)CC2	77*	i	?	11	47
CC1(C(=O)N(CC(=O)NC2CCCC2)Cc2ccco2)CC(=O)N=C2C=CC=CN21 (stereo unspecified)	2	+	1	4	2
CCC(=O)Nc1cc(C)c(NC(=O)CCc2ccccc2)cn1	89*	i	1	40*	29
Cc1cc(/C=C2\SC(=S)NC2=O)c(C)n1-c1ccccc1	17	i	5	9	26
COC(=O)C1=CN(Cc2ccccc2)C=C(C(=O)OC)C1c1ccc(OC)c(OC)c1	nt	nt	11	3	nt
CC(=O)NNC(=O)CCn1c2c(c3ccccc31)CCCC2	-5	i	-4	-5	-3
O=C(NCCCN1CCCC1=O)c1ccc(NS(=O)(=O)c2cccc([N+](=O)[O-])c2)cc1	nt	i	15	0	nt
COC(=O)Cn1c(=O)c2c(n(Cc3ccccc3)c1=O)N/C(=C/c1ccc(OC)cc1)C2=O	30	i	-5	20*	-20
CCc1cc2c(C)cc(=O)oc2cc1OC(=O)C1CCCN1C(=O)OC(C)(C)C (stereo unspecified)	75*	i	-3	4	30

Compound activity from PubChem.
